Laboratory results as given in ChEMBL document CHEMBL3817780, “Structure-Based Design of 1,4-Dibenzoylpiperazines as β-Catenin/B-Cell Lymphoma 9 Protein-Protein Interaction Inhibitors” (ACS Med Chem Lett, 2016).
Calls of active or inactive are those of the source. The rule behind the calls is not given here.

What was measured:
[1] = target: T1, beta-catenin-B-cell lymphoma 9 protein complex (Homo sapiens, UniProt P35222); experiment: Competitive inhibition of wild type beta-catenin (unknown origin) expressed in Escherichia coli BL21 DE3 interaction with N-terminally biotinylated human BCL9 (350 to 375 residues) by alpha screen assay
T1 sequence (P35222 whole entry): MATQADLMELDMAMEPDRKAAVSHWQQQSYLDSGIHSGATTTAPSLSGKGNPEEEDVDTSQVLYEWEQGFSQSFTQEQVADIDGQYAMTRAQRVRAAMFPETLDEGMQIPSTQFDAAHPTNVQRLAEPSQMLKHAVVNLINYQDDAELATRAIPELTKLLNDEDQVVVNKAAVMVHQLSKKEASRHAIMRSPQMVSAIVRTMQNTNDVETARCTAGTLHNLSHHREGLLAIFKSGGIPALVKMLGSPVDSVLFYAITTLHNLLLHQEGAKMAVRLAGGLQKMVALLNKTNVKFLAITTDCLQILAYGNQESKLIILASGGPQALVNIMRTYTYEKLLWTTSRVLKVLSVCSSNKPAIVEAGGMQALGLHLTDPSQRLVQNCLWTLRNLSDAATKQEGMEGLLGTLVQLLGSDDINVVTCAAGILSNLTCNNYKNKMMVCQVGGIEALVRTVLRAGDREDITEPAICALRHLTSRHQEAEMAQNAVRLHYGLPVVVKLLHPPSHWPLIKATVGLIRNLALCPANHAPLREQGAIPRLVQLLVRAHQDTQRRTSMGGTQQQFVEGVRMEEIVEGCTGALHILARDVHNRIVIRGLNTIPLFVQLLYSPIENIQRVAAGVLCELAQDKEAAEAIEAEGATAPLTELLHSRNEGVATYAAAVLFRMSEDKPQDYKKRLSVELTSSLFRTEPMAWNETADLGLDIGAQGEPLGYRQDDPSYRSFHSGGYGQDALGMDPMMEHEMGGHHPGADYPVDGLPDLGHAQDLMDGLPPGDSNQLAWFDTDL
T1 sequence (O00512 whole entry): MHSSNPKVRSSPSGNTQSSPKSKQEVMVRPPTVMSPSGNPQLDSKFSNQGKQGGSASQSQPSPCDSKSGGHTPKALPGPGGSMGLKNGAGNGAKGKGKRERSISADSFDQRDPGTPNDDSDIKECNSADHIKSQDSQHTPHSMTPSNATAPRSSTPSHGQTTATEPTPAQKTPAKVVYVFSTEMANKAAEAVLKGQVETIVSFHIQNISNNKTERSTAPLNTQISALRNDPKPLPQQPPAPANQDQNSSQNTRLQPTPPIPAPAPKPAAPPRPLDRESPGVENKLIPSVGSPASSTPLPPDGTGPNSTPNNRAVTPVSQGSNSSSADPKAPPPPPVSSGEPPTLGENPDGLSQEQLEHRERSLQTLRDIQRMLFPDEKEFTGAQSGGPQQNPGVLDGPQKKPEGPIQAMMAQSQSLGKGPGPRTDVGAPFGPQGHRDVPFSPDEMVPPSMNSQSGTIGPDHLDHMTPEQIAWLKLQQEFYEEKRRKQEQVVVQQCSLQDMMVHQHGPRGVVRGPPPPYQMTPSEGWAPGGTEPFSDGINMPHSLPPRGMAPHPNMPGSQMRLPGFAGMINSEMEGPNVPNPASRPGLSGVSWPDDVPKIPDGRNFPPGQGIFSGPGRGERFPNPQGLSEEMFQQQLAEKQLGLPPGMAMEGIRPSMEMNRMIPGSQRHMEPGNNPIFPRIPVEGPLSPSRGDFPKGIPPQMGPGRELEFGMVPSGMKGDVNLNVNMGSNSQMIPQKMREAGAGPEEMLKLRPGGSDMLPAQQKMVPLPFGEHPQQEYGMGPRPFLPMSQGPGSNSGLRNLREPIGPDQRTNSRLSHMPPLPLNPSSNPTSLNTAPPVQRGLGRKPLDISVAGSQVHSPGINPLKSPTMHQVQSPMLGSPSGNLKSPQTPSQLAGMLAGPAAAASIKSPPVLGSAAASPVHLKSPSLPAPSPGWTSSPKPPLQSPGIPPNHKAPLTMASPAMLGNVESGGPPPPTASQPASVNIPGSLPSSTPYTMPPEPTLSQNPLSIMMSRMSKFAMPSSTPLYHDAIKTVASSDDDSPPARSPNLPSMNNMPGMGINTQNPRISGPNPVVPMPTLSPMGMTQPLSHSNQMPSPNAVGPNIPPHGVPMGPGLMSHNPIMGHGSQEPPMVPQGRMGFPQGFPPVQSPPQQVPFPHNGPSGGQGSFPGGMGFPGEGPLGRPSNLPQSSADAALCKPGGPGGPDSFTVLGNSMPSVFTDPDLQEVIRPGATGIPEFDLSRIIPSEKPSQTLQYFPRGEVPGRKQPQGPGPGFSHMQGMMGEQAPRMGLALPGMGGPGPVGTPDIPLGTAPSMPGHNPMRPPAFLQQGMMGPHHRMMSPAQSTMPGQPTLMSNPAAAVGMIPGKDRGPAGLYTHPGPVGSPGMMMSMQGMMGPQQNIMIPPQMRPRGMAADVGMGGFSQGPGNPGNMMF
How it was run: (§1)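 Competitive AlphaScreen binding assays run in parallel against wild-type β-catenin, one with the BCL9 partner and one with the E-cadherin partner; data given as mean ± standard deviation, n = 3.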

[2] = target: T2, Catenin beta-1 (Homo sapiens) (UniProt P35222); experiment: Inhibition of beta-catenin (unknown origin) expressed in HEK293 cells after 24 hrs by topflash dual luciferase reporter gene assay; assay type: cell-based
T2 sequence (whole entry): T1 sequence (P35222 whole entry)
How it was run: (§2)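 HEK293 cells transfected with pcDNA3.1−β-catenin; TOPFlash reporter carries wild-type Tcf binding sites and FOPFlash carries mutant Tcf sites; luciferase activity read across a dose series; mean ± standard deviation, n = 2.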

SW480 = experiment: Cytotoxicity against Wnt-activated human SW480 cells assessed as reduction in cell viability after 72 hrs by MTS assay; assay type: functional, cell-based; conditions: SW480, 72 h
[3] = Cytotoxicity against Wnt-activated human HCT116 cells assessed as reduction in cell viability after 72 hrs by MTS assay; assay type: functional, cell-based; conditions: HCT-116, 72 h
A549 [4] = experiment: Cytotoxicity against Wnt-signaling latent human A549 cells assessed as reduction in cell viability after 72 hrs by MTS assay; assay type: functional, cell-based; conditions: A549, 72 h
HEK293 = experiment: Cytotoxicity against HEK293 cells assessed as reduction in cell viability after 72 hrs by MTS assay; assay type: cell-based; conditions: Homo sapiens, HEK293, 72 h
A549 [5] = experiment: Selectivity ratio of IC50 for human A549 cells to IC50 for human SW480 cells; assay type: functional
A549 [6] = experiment: Selectivity ratio of IC50 for human A549 cells to IC50 for human HCT116 cells; assay type: functional
[7] = Selectivity ratio of IC50 for HEK293 cells to IC50 for human SW480 cells; assay type: ADME, cell-based; conditions: HEK293 cells versus SW480 cells, read-out: Ratio IC50
[8] = Selectivity ratio of IC50 for human HEK293 cells to IC50 for human HCT116 cells; assay type: ADME, cell-based; conditions: HEK293 cells versus HCT116 cells, read-out: Ratio IC50
[9] = target: Cadherin-1/Transcription factor 7-like 2 (Homo sapiens, UniProt P12830+Q9NQB0); experiment: Competitive inhibition of wild type beta-catenin (unknown origin) expressed in Escherichia coli BL21 DE3 interaction with N-terminally biotinylated human E-cadherin (824 to 887 residues) by alpha screen assay; how it was run: as §1
[10] = Competitive inhibition of N-terminally fluorescein-labeled human BCL9 (350 to 375 residues) interaction with beta-catenin E155A mutant (138 to 686 residues) (unknown origin) expressed in Escherichia coli BL21 DE3 after 3 hrs by fluorescence polarization assay
[11] = Competitive inhibition of N-terminally fluorescein-labeled human BCL9 (350 to 375 residues) interaction with beta-catenin D145A/E155A double mutant (138 to 686 residues) (unknown origin) expressed in Escherichia coli BL21 DE3 after 3 hrs by fluorescence polarization assay
[12] = Competitive inhibition of N-terminally fluorescein-labeled human BCL9 (350 to 375 residues) interaction with beta-catenin D145A mutant (138 to 686 residues) (unknown origin) expressed in Escherichia coli BL21 DE3 after 3 hrs by fluorescence polarization assay
[13] = target: T2, Catenin beta-1 (Homo sapiens); experiment: Inhibition of beta-catenin (unknown origin) expressed in HEK293 cells up to 100 uM after 24 hrs by fopflash dual luciferase reporter gene assay; assay type: cell-based; how it was run: as §2
Homo sapiens = species on record: Homo sapiens; experiment: Selectivity ratio of Ki for wild type beta-catenin (unknown origin)/ N-terminally biotinylated human BCL9 (350 to 375 residues) interaction to Ki for wild type beta-catenin (unknown origin)/N-terminally biotinylated human E-cadherin (824 to 887 residues) interaction

Cadherin-1/Transcription factor 7-like 2, sequence (Q9NQB0 whole entry, the tested form may be a part): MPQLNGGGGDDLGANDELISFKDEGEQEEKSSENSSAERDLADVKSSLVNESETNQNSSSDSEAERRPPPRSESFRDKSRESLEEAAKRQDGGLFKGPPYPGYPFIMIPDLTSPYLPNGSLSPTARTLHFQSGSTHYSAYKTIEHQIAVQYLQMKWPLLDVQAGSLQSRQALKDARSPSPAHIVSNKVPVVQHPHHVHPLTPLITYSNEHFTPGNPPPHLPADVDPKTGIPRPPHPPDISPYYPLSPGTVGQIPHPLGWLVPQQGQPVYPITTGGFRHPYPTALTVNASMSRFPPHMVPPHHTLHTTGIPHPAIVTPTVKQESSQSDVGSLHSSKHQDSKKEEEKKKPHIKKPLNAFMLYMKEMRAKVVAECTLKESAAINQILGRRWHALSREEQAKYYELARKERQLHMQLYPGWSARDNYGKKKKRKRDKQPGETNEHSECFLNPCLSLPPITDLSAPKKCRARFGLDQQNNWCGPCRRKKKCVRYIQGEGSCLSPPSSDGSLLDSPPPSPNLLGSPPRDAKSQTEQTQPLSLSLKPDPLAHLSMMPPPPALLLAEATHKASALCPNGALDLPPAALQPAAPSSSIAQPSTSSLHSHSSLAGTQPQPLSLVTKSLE
Cadherin-1/Transcription factor 7-like 2, sequence (P12830 whole entry, the tested form may be a part): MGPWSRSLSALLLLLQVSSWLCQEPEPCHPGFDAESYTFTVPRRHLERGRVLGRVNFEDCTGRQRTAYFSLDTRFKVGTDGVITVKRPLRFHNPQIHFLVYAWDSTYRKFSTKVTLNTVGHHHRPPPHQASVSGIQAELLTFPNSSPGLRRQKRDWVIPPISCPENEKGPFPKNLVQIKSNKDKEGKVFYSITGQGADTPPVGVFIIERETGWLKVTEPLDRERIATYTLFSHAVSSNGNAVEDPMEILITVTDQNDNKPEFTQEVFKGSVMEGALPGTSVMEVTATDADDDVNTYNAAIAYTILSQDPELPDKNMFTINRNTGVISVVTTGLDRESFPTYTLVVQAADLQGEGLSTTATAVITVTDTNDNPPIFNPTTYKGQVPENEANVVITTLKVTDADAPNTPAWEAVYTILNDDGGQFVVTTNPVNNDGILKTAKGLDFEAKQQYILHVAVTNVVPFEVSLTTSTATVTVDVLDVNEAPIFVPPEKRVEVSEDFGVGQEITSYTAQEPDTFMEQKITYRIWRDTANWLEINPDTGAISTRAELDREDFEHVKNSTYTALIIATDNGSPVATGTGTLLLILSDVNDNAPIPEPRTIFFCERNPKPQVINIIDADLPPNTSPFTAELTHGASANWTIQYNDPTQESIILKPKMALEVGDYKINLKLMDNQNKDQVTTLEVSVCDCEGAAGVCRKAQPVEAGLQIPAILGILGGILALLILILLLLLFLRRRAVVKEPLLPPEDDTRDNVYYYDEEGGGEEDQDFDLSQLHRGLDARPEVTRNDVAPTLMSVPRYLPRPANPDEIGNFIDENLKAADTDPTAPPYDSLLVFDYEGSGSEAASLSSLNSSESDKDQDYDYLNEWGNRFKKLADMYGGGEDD

SMILES: O=C(c1cc(F)cc(N2CCNCC2)c1)N1CCN(C(=O)c2ccc(O[C@H]3CCNC3)c(C3CCC(F)(F)CC3)c2)CC1
- Ki [1]: 45 µM

SMILES: CC(C)c1cc2c(c(O)c1O)[C@@]1(C(=O)O)CCCC(C)(C)[C@@H]1CC2 [CARNOSIC ACID]
- Ki [1]: 5.3 µM

SMILES: Cl.Cl.O=C(c1cc(F)cc(N2CCNCC2)c1)N1CCN(C(=O)c2ccc(O[C@H]3CCNC3)c(C3CCC(C(F)(F)F)CC3)c2)CC1 (stereo partly specified)
- inhibition [2]: Dose-dependent effect
- Ki [1]: 16 µM
- IC50 (SW480): 44 µM
- IC50 [3]: 39 µM
- IC50 (A549 [4]): > 400 µM
- IC50 (HEK293): 130 µM
- Ratio IC50 (A549 [5]): >10
- Ratio IC50 (A549 [6]): >10
- selectivity ratio [7]: 3
- selectivity ratio [8]: 3

SMILES: NCCc1cc(F)cc(C(=O)N2CCN(C(=O)c3cnc(O[C@H]4CCNC4)c(-c4ccc(F)cc4)c3)CC2)c1
- Ki [1]: > 500 µM

SMILES: O=C(c1cc(F)cc(N2CCNCC2)c1)N1CCN(C(=O)c2ccc(O[C@H]3CCNC3)c(C3CCCC3)c2)CC1
- Ki [1]: 53 µM

SMILES: CCC1CCC(c2cc(C(=O)N3CCN(C(=O)c4cc(F)cc(N5CCNCC5)c4)CC3)ccc2O[C@H]2CCNC2)CC1 (stereo partly specified)
- Ki [1]: 170 µM

SMILES: O=C(c1cc(F)cc(C2CCNCC2)c1)N1CCN(C(=O)c2ccc(O[C@H]3CCNC3)c(-c3ccc(F)cc3)c2)CC1
- Ki [1]: 20 µM

SMILES: CC1(C)CCC(c2cc(C(=O)N3CCN(C(=O)c4cc(F)cc(N5CCNCC5)c4)CC3)ccc2O[C@H]2CCNC2)CC1
- Ki [1]: 70 µM

SMILES: Cl.Cl.O=C(c1cc(F)cc(N2CCNCC2)c1)N1CCN(C(=O)c2ccc(O[C@H]3CCNC3)c(C3CCCCC3)c2)CC1
- inhibition [2]: Dose-dependent effect
- IC50 [1]: 5.6 µM
- IC50 [9]: 550 µM
- Ki [9]: 510 µM
- Ki [10]: 39 µM
- Ki [11]: 53 µM
- Ki [12]: 29 µM
- inhibition [13]: inactive
- IC50 (SW480): 22 µM
- IC50 [3]: 26 µM
- IC50 (A549 [4]): 300 µM
- IC50 (HEK293): 130 µM
- Ratio IC50 (A549 [5]): >10
- Ratio IC50 (A549 [6]): >10
- selectivity ratio [7]: 3
- selectivity ratio [8]: 3

SMILES: O=C(c1cc(F)cc(N2CCNCC2)c1)N1CCN(C(=O)c2ccc(O[C@H]3CCNC3)c(-c3ccc(F)cc3)c2)CC1
- IC50 (SW480): 86 µM

SMILES: O=C(Nc1ccc(OC2CCNC2)c(-c2ccc(F)cc2)c1)c1ccc(O[C@H]2CCNC2)c(-c2ccc(F)c(F)c2)c1 (stereo partly specified)
- Ki [1]: 2.1 µM
- Ratio Ki (Homo sapiens): 125
